Measured values published in ChEMBL document CHEMBL1157589, “Antifungal 3,5-disubstituted furanones: From 5-acyloxymethyl to 5-alkylidene derivatives” (Bioorg Med Chem, 2010).
≈ marks a conversion by molar mass, not a printed value. One block for each compound: values may come before it.

What was measured:
Assay type in all cases: functional
Candida albicans [1] = test: Antifungal activity against Candida albicans ATCC 44859 after 48 hrs by microdilution method; conditions: ATCC 44859, 48 h
Procedure, shortened: (§1)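 Yeasts held on Sabouraud dextrose agar. MIC by NCCLS M27-A broth microdilution in RPMI 1640 with L-glutamine, buffered with 0.165 M MOPS to pH 7.0. Compounds in DMSO (≤2% final), twofold dilutions 500–0.48. Final inoculum 5 × 10³ ± 0.2 cfu mL⁻¹. Incubated at 35 °C; absorbance at 540 nm read at 24 and 48 h. MIC is 80% growth inhibition versus control; run twice in duplicate.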

Candida albicans [2] = test: Antifungal activity against Candida albicans ATCC 90028 after 24 hrs by microdilution method; conditions: ATCC 90028, 24 h; procedure, shortened: as §1
Candida albicans [3] = test: Antifungal activity against Candida albicans ATCC 90028 after 48 hrs by microdilution method; conditions: ATCC 90028, 48 h; procedure, shortened: as §1
Candida parapsilosis [4] = test: Antifungal activity against Candida parapsilosis ATCC 22019 after 24 hrs by microdilution method; conditions: Lodderomyces parapsilosis, ATCC 22019, 24 h; procedure, shortened: as §1
Candida parapsilosis [5] = test: Antifungal activity against Candida parapsilosis ATCC 22019 after 48 hrs by microdilution method; conditions: Lodderomyces parapsilosis, ATCC 22019, 48 h; procedure, shortened: as §1
Pichia kudriavzevii [6] = test: Antifungal activity against Candida krusei ATCC 6258 after 24 hrs by microdilution method; conditions: ATCC 6258, 24 h; procedure, shortened: as §1
Pichia kudriavzevii [7] = test: Antifungal activity against Candida krusei ATCC 6258 after 48 hrs by microdilution method; conditions: ATCC 6258, 48 h; procedure, shortened: as §1
Pichia kudriavzevii [8] = test: Antifungal activity against Candida krusei E28 after 24 hrs by microdilution method; conditions: E28, 24 h; procedure, shortened: as §1
Pichia kudriavzevii [9] = test: Antifungal activity against Candida krusei E28 after 48 hrs by microdilution method; conditions: E28, 48 h; procedure, shortened: as §1
Candida tropicalis [10] = test: Antifungal activity against Candida tropicalis 156 after 24 hrs by microdilution method; conditions: Candida tropicalis, 156, 24 h; procedure, shortened: as §1
Candida tropicalis [11] = test: Antifungal activity against Candida tropicalis 156 after 48 hrs by microdilution method; conditions: Candida tropicalis, 156, 48 h; procedure, shortened: as §1
Nakaseomyces glabratus [12] = test: Antifungal activity against Candida glabrata 20/I after 24 hrs by microdilution method; procedure, shortened: as §1
Nakaseomyces glabratus [13] = test: Antifungal activity against Candida glabrata 20/I after 48 hrs by microdilution method; procedure, shortened: as §1
Clavispora lusitaniae [14] = test: Antifungal activity against Candida lusitaniae 2446/I after 24 hrs by microdilution method; procedure, shortened: as §1
Clavispora lusitaniae [15] = test: Antifungal activity against Candida lusitaniae 2446/I after 48 hrs by microdilution method; procedure, shortened: as §1
Trichosporon beigelii [16] = test: Antifungal activity against Trichosporon beigelii 1188 after 48 hrs by microdilution method; conditions: Trichosporon beigelii, 1188, 48 h; procedure, shortened: as §1
Aspergillus fumigatus [17] = test: Antifungal activity against Aspergillus fumigatus 231 after 24 hrs by microdilution method; conditions: Aspergillus fumigatus, 231, 24 h
Procedure, shortened: (§2)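 Filamentous strains held on Sabouraud dextrose agar. NCCLS M27-A broth microdilution in RPMI 1640 with L-glutamine and 0.165 M MOPS, pH 7.0. DMSO diluent ≤2% final; twofold dilutions 500–0.48. Inoculum 5 × 10³ ± 0.2 cfu mL⁻¹ final.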

Aspergillus fumigatus [18] = test: Antifungal activity against Aspergillus fumigatus 231 after 48 hrs by microdilution method; conditions: Aspergillus fumigatus, 231, 48 h; procedure, shortened: as §2
Lichtheimia corymbifera [19] = test: Antifungal activity against Absidia corymbifera 272 after 48 hrs by microdilution method; conditions: Lichtheimia corymbifera, 272, 48 h; procedure, shortened: as §2
Candida albicans [20] = test: Antifungal activity against Candida albicans ATCC 44859 after 24 hrs by microdilution method; conditions: ATCC 44859, 24 h; procedure, shortened: as §1
Trichosporon beigelii [21] = test: Antifungal activity against Trichosporon beigelii 1188 after 24 hrs by microdilution method; conditions: Trichosporon beigelii, 1188, 24 h; procedure, shortened: as §1
Lichtheimia corymbifera [22] = test: Antifungal activity against Absidia corymbifera 272 after 24 hrs by microdilution method; conditions: Lichtheimia corymbifera, 272, 24 h; procedure, shortened: as §2
[23] = test system: Trichophyton mentagrophytes; test: Antifungal activity against Trichophyton mentagrophytes 445 after 72 hrs by microdilution method; conditions: Trichophyton mentagrophytes, 445, 72 h
Procedure, shortened: (§3)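 Dermatophyte held on Sabouraud dextrose agar. M27-A microdilution in MOPS-buffered (0.165 M, pH 7.0) RPMI 1640 with L-glutamine. DMSO ≤2% final; twofold dilutions 500–0.48. Inoculum 5 × 10³ ± 0.2 cfu mL⁻¹ final. Incubated at 35 °C; MIC read visually at 72 and 120 h as 80% inhibition of control growth; determined twice in duplicate.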

[24] = test system: Trichophyton mentagrophytes; test: Antifungal activity against Trichophyton mentagrophytes 445 after 120 hrs by microdilution method; conditions: Trichophyton mentagrophytes, 445, 120 h; procedure, shortened: as §3

MIC95 (Candida albicans [1]): 0.06 µM (≈ 0.0554 µg/mL)
MIC95 (Candida albicans [2]): 0.07 µM (≈ 0.0647 µg/mL)
MIC95 (Candida albicans [3]): 0.14 µM (≈ 0.129 µg/mL)
MIC95 (Candida parapsilosis [4]): 0.03 µM (≈ 0.0277 µg/mL)
MIC95 (Candida parapsilosis [5]): 0.14 µM (≈ 0.129 µg/mL)
MIC95 (Pichia kudriavzevii [6]): 0.14 µM (≈ 0.129 µg/mL)
MIC95 (Pichia kudriavzevii [7]): 0.14 µM (≈ 0.129 µg/mL)
MIC95 (Pichia kudriavzevii [8]): 0.14 µM (≈ 0.129 µg/mL)
MIC95 (Pichia kudriavzevii [9]): 0.18 µM (≈ 0.166 µg/mL)
MIC95 (Candida tropicalis [10]): 0.09 µM (≈ 0.0832 µg/mL)
MIC95 (Candida tropicalis [11]): 0.11 µM (≈ 0.102 µg/mL)
MIC95 (Nakaseomyces glabratus [12]): 0.03 µM (≈ 0.0277 µg/mL)
MIC95 (Nakaseomyces glabratus [13]): 0.09 µM (≈ 0.0832 µg/mL)
MIC95 (Clavispora lusitaniae [14]): 0.14 µM (≈ 0.129 µg/mL)
MIC95 (Clavispora lusitaniae [15]): 0.27 µM (≈ 0.25 µg/mL)
MIC95 (Trichosporon beigelii [16]): 1.8 µM (≈ 1.66 µg/mL)
MIC95 (Aspergillus fumigatus [17]): 0.18 µM (≈ 0.166 µg/mL)
MIC95 (Aspergillus fumigatus [18]): 0.23 µM (≈ 0.213 µg/mL)
MIC95 (Lichtheimia corymbifera [19]): 2.16 µM (≈ 2 µg/mL)
MIC95 (Candida albicans [20]): 0.03 µM (≈ 0.0277 µg/mL)
Structure (SMILES): C[C@@H]1[C@H](O)[C@@H](C)/C=C/C=C/C=C/C=C/C=C/C=C/C=C/[C@H](O[C@@H]2O[C@H](C)[C@@H](O)[C@H](N)[C@@H]2O)C[C@@H]2O[C@](O)(C[C@@H](O)C[C@@H](O)[C@H](O)CC[C@@H](O)C[C@@H](O)CC(=O)O[C@H]1C)C[C@H](O)[C@H]2C(=O)O [AMPHOTERICIN B]

MIC80 (Candida albicans [1]): 1.95 µM (≈ 0.704 µg/mL)
MIC80 (Candida albicans [2]): 1.95 µM (≈ 0.704 µg/mL)
MIC80 (Candida albicans [3]): 3.9 µM (≈ 1.41 µg/mL)
MIC80 (Candida parapsilosis [4]): 7.81 µM (≈ 2.82 µg/mL)
MIC80 (Candida parapsilosis [5]): 15.6 µM (≈ 5.64 µg/mL)
MIC80 (Pichia kudriavzevii [6]): 7.81 µM (≈ 2.82 µg/mL)
MIC80 (Pichia kudriavzevii [7]): 15.6 µM (≈ 5.64 µg/mL)
MIC80 (Pichia kudriavzevii [8]): 7.81 µM (≈ 2.82 µg/mL)
MIC80 (Pichia kudriavzevii [9]): 15.6 µM (≈ 5.64 µg/mL)
MIC80 (Candida tropicalis [10]): 7.81 µM (≈ 2.82 µg/mL)
MIC80 (Candida tropicalis [11]): 7.81 µM (≈ 2.82 µg/mL)
MIC80 (Nakaseomyces glabratus [12]): 1.95 µM (≈ 0.704 µg/mL)
MIC80 (Nakaseomyces glabratus [13]): 1.95 µM (≈ 0.704 µg/mL)
MIC80 (Clavispora lusitaniae [14]): 3.9 µM (≈ 1.41 µg/mL)
MIC80 (Clavispora lusitaniae [15]): 7.81 µM (≈ 2.82 µg/mL)
MIC80 (Trichosporon beigelii [21]): 7.81 µM (≈ 2.82 µg/mL)
MIC80 (Trichosporon beigelii [16]): 15.6 µM (≈ 5.64 µg/mL)
MIC80 (Aspergillus fumigatus [17]): 1.95 µM (≈ 0.704 µg/mL)
MIC80 (Aspergillus fumigatus [18]): 7.81 µM (≈ 2.82 µg/mL)
MIC80 (Lichtheimia corymbifera [22]): 15.6 µM (≈ 5.64 µg/mL)
MIC80 (Lichtheimia corymbifera [19]): 62.5 µM (≈ 22.6 µg/mL)
MIC80 [23]: 1.95 µM (≈ 0.704 µg/mL)
MIC80 [24]: 1.95 µM (≈ 0.704 µg/mL)
MIC80 (Candida albicans [20]): 0.97 µM (≈ 0.35 µg/mL)
Structure (SMILES): O=C1OC(COc2ccc(O)cc2)C=C1c1ccc(Br)cc1 (centres undefined)
